From the RNAGym collection of RNA variant scans (doi:10.1126/science.aae0568)
This sample holds only a part of the variants without activity.

B1: tRNA (parent)
chain: GUUCCGUUGGCGUAAUGGUAACGCGUCUCCCUCCUAAGGAGAAGACUGCGGGUUCGAGUCCCGUACGGAACG

Variants of: B1
Assay: yeast fitness relative to wild type (ratio to wild type); higher = fitter; tRNA-Arg(CCU), competitive growth, 37 C, YPD
Outline: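 Gene amplicons from the start population and from each of six end populations were read by 100-nucleotide paired-end sequencing. Those end populations came from pooled Saccharomyces cerevisiae strains carrying tRNA-Arg(CCU) gene variants at the native locus, competed in YPD at 37°C for 24 hours. Fitness relative to wild type was worked out from changes in genotype frequencies. Genotypes needed ≥ 100 starting reads, and estimates < 0.5 were set to 0.5.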

| Variant | yeast fitness |
| --- | --- |
| U7G A15G U19C A21G G41A C55A G63C | ≤ 0.5 |
| U7C C30G U32C A40C C62U G67A | ≤ 0.5 |
| U7C A20G C31U A43G U59A | ≤ 0.5 |
| U7C C46U | 0.884 |
| U7C C46G | 0.943 |
| U7C C30U C34A G52C | ≤ 0.5 |
| U7C C46G G50A C62G U64C | 0.695 |
| U7C U19C C34U G52A U59A | 0.678 |
| U7C G12A A45C C61G A65C | ≤ 0.5 |
| U7C A21C | 0.606 |
| U7C A21U | 0.769 |
| U7C C61U U64A A69G | 0.535 |
| U7C G50C A70G | ≤ 0.5 |
| U7G A20C | 0.651 |
| U7G A20G | 0.872 |
| U7C G10A C24G | ≤ 0.5 |
| U7G A14G U64A | 0.527 |
| U7C U8A G23A | ≤ 0.5 |
| U7C C24A G67A | ≤ 0.5 |
| U7C C29U C31A C66G G67U | ≤ 0.5 |
| U7C U13G C30U A65U | 0.619 |
| U7C C22G | 0.842 |
| U7C G63A | 0.856 |
| U7C G44A | 0.807 |

| Variant | yeast fitness |
| --- | --- |
| U7C U26C U53A | ≤ 0.5 |
| U7C G10C C46U G63C | ≤ 0.5 |
| U7C C55A G67A | ≤ 0.5 |
| U7C G41A A42C G50C C62G | ≤ 0.5 |
| U7C A42C U53A | ≤ 0.5 |
| U7C C34G A45G C60U A69U | ≤ 0.5 |
| U7G A20C A42C | ≤ 0.5 |
| U7C C27A A69U | ≤ 0.5 |
| U7C A40U A42U U54A U64G | ≤ 0.5 |
| U7G A15G C27U G68A | ≤ 0.5 |
| U7C G39C U47A G58A G63A | ≤ 0.5 |
| U7C C11G C24U G48A A57G C66U A70C | ≤ 0.5 |
| U7G A20G U47A C61A | 0.597 |
| U7C C24U | 0.855 |
| U7C G25C U47C | 0.622 |
| U7C G10C C49U A65G | ≤ 0.5 |
| U7C A36C A57U C61A C66G | 0.537 |
| U7C A36C A57U C61A C66A | ≤ 0.5 |
| U7C A21U C22A C49U G50C A69U | ≤ 0.5 |
| U7C C29G G39A | ≤ 0.5 |
| U7C U32C U53C | 0.536 |
| U7C U16G U28A | ≤ 0.5 |
| U7C C27G C33G G44A | 0.75 |
| U7C A42U | 0.728 |

| Variant | yeast fitness |
| --- | --- |
| U7C U16G G17A C49U U59C C62A | ≤ 0.5 |
| U7G A14U U19A C22U | ≤ 0.5 |
| U7C C33U G63A | 0.54 |
| U7C C30U C34A A57U C66A | 0.555 |
| U7C C11G C24U G48A C66U | ≤ 0.5 |
| U7C C24U A42G U54A C55G | ≤ 0.5 |
| U7C A21U C22A | ≤ 0.5 |
| U7C U53A | 0.655 |
| U7C C61U A70G | 0.712 |
| U7G A14G C22U G38A | 0.534 |
| U7C G18C A37G G51C | 0.697 |
| U7C U59G C60A G68U | ≤ 0.5 |
| U7C A40G | 0.822 |
| U7C A40U | 0.793 |
| U7C C31U A57U | 0.539 |
| U7C A65U | 0.849 |
| U7C C31U A70U | 0.658 |
| U7C G18A G50A U64A | ≤ 0.5 |
| U7C U8C U26G | ≤ 0.5 |
| U7C G12A U13C U26C | 0.565 |
| U7C A20G C30A | ≤ 0.5 |
| U7C C62A | 0.786 |
| U7C G9A A14C C33G G50C C60G U64A | 0.618 |
| U7C A36G A45U | 0.569 |

| Variant | yeast fitness |
| --- | --- |
| U7C C22A C31U A57C G58A A69G | ≤ 0.5 |
| U7G A14G | 0.911 |
| U7G A14C | 0.532 |
| U7C C31G U32C G48C G50A A65U | ≤ 0.5 |
| U7C G9A G23C A45C | ≤ 0.5 |
| U7C U26C C31G U35C C46A C66A | ≤ 0.5 |
| U7C A37U G39C A43U C55G | ≤ 0.5 |
| U7C G12A C31U U47C | ≤ 0.5 |
| U7C G68U | 0.674 |
| U7C U16G A20G U26C C49G | ≤ 0.5 |
| U7C U47C U64G G68C | ≤ 0.5 |
| U7C G51C A57G | ≤ 0.5 |
| U7C G41A A42C G50C A69C | 0.527 |
| U7C G12A U13C U26C C61U G63A | 0.596 |
| U7C C29G G44C | 0.567 |
| U7C C55U | 0.847 |
| U7C C11A C33A A36C G63C C66G | ≤ 0.5 |
| U7C G25A U59C A69C | ≤ 0.5 |
| U7C C11G U13G C30U A70C | ≤ 0.5 |
| U7C C24U C31A A42G U54A C55G | ≤ 0.5 |
| U7C C24A G68A | ≤ 0.5 |
| U7C C24A C55A C62U A65C | ≤ 0.5 |
| U7C G67A A70U | ≤ 0.5 |
| U7C C29G G58C G67C | ≤ 0.5 |

| Variant | yeast fitness |
| --- | --- |
| U7G A14U U53A | 0.554 |
| U7C C29G U47C U53G | ≤ 0.5 |
| U7G A15G A21C | ≤ 0.5 |
| U7C C30A | 0.794 |
| U7C C30G | 0.579 |
| U7C G38A | 0.881 |
| U7C G38C | 0.715 |
| U7G A15G C33G A69U | ≤ 0.5 |
| U7C C11U C31U C33G C49A G51A | ≤ 0.5 |
| U7G A15C U16A C33G A69C | ≤ 0.5 |
| U7C G25A G41A A42C G50C A70G | 0.569 |
| U7C U26C A36G A42G G48C A65C | ≤ 0.5 |
| U7C C22U C49U C55A | ≤ 0.5 |
| U7C C11G C24U G48A C66U A70C | ≤ 0.5 |
| U7C C49A G67A | ≤ 0.5 |
| U7G A20G A70G | 0.615 |
| U7C A43C A57G U59C A70G | ≤ 0.5 |
| U7G A21C G58C | ≤ 0.5 |
| U7C U13G C30U | ≤ 0.5 |
| U7C G12A C24U C49A | ≤ 0.5 |
| U7C G12C | 0.914 |
| U7G A21U | 0.717 |
| U7G A21G | 0.816 |
| U7G A21C | 0.588 |

| Variant | yeast fitness |
| --- | --- |
| U7C C27G C33G G44A C61G | ≤ 0.5 |
| U7G A21C G50A U64C | ≤ 0.5 |
| U7C A37G A42C C49G C61U | 0.504 |
| U7C U8A C24G U64C | ≤ 0.5 |
| U7C G67C | 0.951 |
| U7C C31U | 0.954 |
| U7C C31G | 0.81 |
| U7C C30G G39A G41U G51C G52A | ≤ 0.5 |
| U7G A14U U19A C22U C60G | ≤ 0.5 |
| U7C G10C C61G C62U | ≤ 0.5 |
| U7C G50A | 0.684 |
| U7C G23A G56C G68A | ≤ 0.5 |
| U7C U64G | 0.809 |
| U7C G58A G67A | 0.62 |
| U7C G67A A69C | 0.534 |
| U7C C27U A45C | 0.609 |
| U7C C27U A45U G48A C66U | ≤ 0.5 |
| U7C U16A C24G G41C | ≤ 0.5 |
| U7C U28A | 0.845 |
| U7C U28C | 0.879 |
| U7C G18C C55G | ≤ 0.5 |
| U7C G9C G41A | ≤ 0.5 |
| U7C U26C G41C C46A | ≤ 0.5 |
| U7C U16A G41C U54C C66U | ≤ 0.5 |

| Variant | yeast fitness |
| --- | --- |
| U7C G38C C49A A70C | ≤ 0.5 |
| U7C A21G C49U | 0.722 |
| U7C U32G C49U | ≤ 0.5 |
| U7C A21G C33G C60U | ≤ 0.5 |
| U7C C30U G39C U54C U64C | ≤ 0.5 |
| U7G A15C G44A | ≤ 0.5 |
| U7C U16C C29U | ≤ 0.5 |
| U7C C49G A69C | 0.58 |
| U7C A69U | 0.913 |
| U7C A45U U54C | 0.557 |
| U7G A20G A21G G38C G50C | ≤ 0.5 |
| U7C C11G U32G C61U | 0.59 |
| U7C C22G C24A G25C | ≤ 0.5 |
| U7C U54C | 0.821 |
| U7C U54G | 0.535 |
| U7C A43G | 0.841 |
| U7C A43U | 0.949 |
| U7C A43C | 0.88 |
| U7C C11U | 0.886 |
| U7G A14G C22U G23A G38A C55A | ≤ 0.5 |
| U7C G10A C29U C30G C34A | ≤ 0.5 |
| U7C U16A C31U A43C | 0.722 |
| U7C C11U U32C G39C G67C | ≤ 0.5 |
